Values after ≈ are worked out from the molar mass of the structure shown. Active and inactive are the calls of the source. The rule behind the calls is not given here. Bounds are passed on as bounds.

For 48 compounds, Activity and MIC results are on record in ChEMBL document CHEMBL2146415, “Antibacterial activities of Groebke-Blackburn-Bienaymé-derived imidazo[1,2-a]pyridin-3-amines” (Bioorg Med Chem, 2012).

Experiment [1] has as its target T1, Toll-like receptor 7 (Homo sapiens) (UniProt Q9NYK1).
T1 sequence (whole entry): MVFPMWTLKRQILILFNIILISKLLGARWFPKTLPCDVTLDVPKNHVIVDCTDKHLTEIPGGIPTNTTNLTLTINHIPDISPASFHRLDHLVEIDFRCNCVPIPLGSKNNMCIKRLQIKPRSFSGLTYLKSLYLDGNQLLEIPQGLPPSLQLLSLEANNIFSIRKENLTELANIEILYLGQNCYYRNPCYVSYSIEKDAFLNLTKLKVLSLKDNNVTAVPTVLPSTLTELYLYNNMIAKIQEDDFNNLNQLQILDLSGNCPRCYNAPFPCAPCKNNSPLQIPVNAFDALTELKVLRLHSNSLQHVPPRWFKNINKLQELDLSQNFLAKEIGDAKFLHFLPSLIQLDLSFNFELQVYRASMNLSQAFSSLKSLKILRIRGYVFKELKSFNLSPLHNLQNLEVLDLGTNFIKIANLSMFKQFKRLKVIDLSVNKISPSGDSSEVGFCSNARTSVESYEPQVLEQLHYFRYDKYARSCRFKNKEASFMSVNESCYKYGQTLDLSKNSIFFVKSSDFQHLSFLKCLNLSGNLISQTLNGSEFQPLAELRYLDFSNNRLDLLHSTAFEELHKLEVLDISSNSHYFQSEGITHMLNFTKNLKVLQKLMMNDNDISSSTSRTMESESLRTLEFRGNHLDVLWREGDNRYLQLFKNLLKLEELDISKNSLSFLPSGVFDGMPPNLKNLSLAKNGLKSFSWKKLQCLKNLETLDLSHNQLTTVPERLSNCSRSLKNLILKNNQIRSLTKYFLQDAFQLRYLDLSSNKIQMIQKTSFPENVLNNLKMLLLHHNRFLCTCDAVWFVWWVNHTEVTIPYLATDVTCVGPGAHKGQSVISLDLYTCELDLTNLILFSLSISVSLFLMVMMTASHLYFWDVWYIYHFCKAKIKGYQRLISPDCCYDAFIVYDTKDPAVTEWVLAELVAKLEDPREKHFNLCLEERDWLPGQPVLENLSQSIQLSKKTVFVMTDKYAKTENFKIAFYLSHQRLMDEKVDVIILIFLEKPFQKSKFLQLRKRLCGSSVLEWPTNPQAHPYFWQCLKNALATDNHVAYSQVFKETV
Briefly: Agonist activity at human TLR7 expressed in HEK293 cells co-transfected with NF-kappaB/sAP gene assessed as induction of NF-kappaB activation up to 250 uM by reporter gene assay. The experiment is classed as functional, cell-based.

The subject of experiment [2] is Staphylococcus aureus. Briefly: Bacteriostatic activity against wild type Staphylococcus aureus ATCC 13709 at 100 ug/mL by CLSI broth microdilution method. It counts as functional, organism-based.
In experiment [3] the target is T1, Toll-like receptor 7 (Homo sapiens). Briefly: Antagonist activity at TLR7 expressed in HEK293 cells co-transfected with NF-kappaB/sAP gene assessed as inhibition of gardiquimod-induced NF-kappaB activation up to 250 uM by reporter gene assay. It counts as functional, cell-based.
Experiment [4] relates to Staphylococcus aureus. Briefly: Bacteriostatic activity against wild type Staphylococcus aureus ATCC 13709 by CLSI broth microdilution method. The experiment is classed as functional. The procedure, abridged: (§1)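 MIC was determined by CLSI broth microdilution in non-cation-supplemented Mueller-Hinton broth, using OD600 0.5 cultures diluted 10-fold and 2-fold compound dilutions, overnight at 37°C, A600 read-out.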

Experiment [5] relates to Staphylococcus aureus. Briefly: Bacteriostatic activity against methicillin resistant Staphylococcus aureus ATCC 33591 by CLSI broth microdilution method. It counts as functional.
Experiment [6] relates to Staphylococcus aureus. The experiment is described as follows: Bactericidal activity against methicillin resistant Staphylococcus aureus ATCC 33591 by broth microdilution method. It counts as functional, organism-based. The method, boiled down:
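MBC by microdilution subculture: 0.5 μL from each well of the parent MIC plate (MRSA ATCC 33591) diluted into 80 μL fresh Mueller-Hinton broth, incubated overnight at 37°C, absorbance read at 600 nm.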

Another experiment concerns Streptococcus pyogenes. Briefly: Bacteriostatic activity against Streptococcus pyogenes clinical isolate by CLSI broth microdilution method. It counts as functional. The method, boiled down:
as §1

Turning to `c1ccc(Cc2nc3ccccn3c2NC2CCCCC2)cc1`, the outcome (in experiment [1]; in the experiment with Staphylococcus aureus [2]; in experiment [3]) was inactive.

On to `CC(C)(C)CC(C)(C)Nc1c(-c2c3ccccc3cc3ccccc23)nc2ccc(Br)cn12`, for which inhibition of growth with Staphylococcus aureus [4] (MIC) required 15.6 µg/mL (≈ 31.2 µM).

For `CC(C)(C)Nc1c(-c2cccc3ccccc23)nc2cnccn12`, the outcome (in experiment [1]; in the experiment with Staphylococcus aureus [2]; in experiment [3]) was inactive.

Regarding `CN(C)CCCNc1ccc2nc(-c3c4ccccc4cc4ccccc34)c(NC(C)(C)CC(C)(C)C)n2c1`, the MIC against Staphylococcus aureus [4] turned out to be 3.91 µg/mL (≈ 7.49 µM).

As to `c1ccc(CNc2c(Cc3ccccc3)nc3ccccn23)cc1`, the outcome (in experiment [1]; in the experiment on Staphylococcus aureus [2]; in experiment [3]) was inactive.

Turning to `c1ccc(CNc2c(-c3c4ccccc4cc4ccccc34)nc3ccccn23)cc1`, the result (in experiment [1]; in the experiment with Staphylococcus aureus [2]; in experiment [3]) was inactive.

For the compound `CCCCNc1c(-c2c3ccccc3cc3ccccc23)nc2ccccn12`, the minimum inhibitory concentration (MIC) with Staphylococcus aureus [5] stood at 7.81 µg/mL (≈ 21.4 µM); in the experiment with Staphylococcus aureus [4] it was 3.91 µg/mL (≈ 10.7 µM).

Regarding `c1ccc2c(-c3nc4cnccn4c3NC3CCCCC3)cccc2c1`, the result (in experiment [1]; with Staphylococcus aureus [2]; in experiment [3]) was inactive.

Regarding `c1ccc(CNc2c(-c3cccc4ccccc34)nc3cnccn23)cc1`, the result (in experiment [1]; with Staphylococcus aureus [2]; in experiment [3]) was inactive.

For the compound `CC(C)(C)Nc1c(-c2c3ccccc3cc3ccccc23)nc2ccc(NCCCCCCCCN)cn12`, the MIC in the experiment with Staphylococcus aureus [5] was 7.81 µg/mL (≈ 15.4 µM); in the experiment with Staphylococcus aureus [4], 3.91 µg/mL (≈ 7.7 µM).

`c1ccc2c(-c3nc4ncccn4c3NC3CCCCC3)c3ccccc3cc2c1` returned a minimal inhibitory concentration (MIC) in the experiment on Staphylococcus aureus [4] of 15.6 µg/mL (≈ 39.8 µM).

With `CC(C)(C)CC(C)(C)Nc1c(-c2c3ccccc3cc3ccccc23)nc2ccccn12`, the result in the experiment on Staphylococcus aureus [6] was inactive. Moreover, the MIC in the experiment with Staphylococcus aureus [5] and in the experiment with Staphylococcus aureus [4] was 3.91 µg/mL (≈ 9.27 µM) each time.

In the experiment on Staphylococcus aureus [4], `CN(C)CCCNc1c2ccccc2c(-c2nc3ccccn3c2NC(C)(C)CC(C)(C)C)c2ccccc12` had an MIC of 3.91 µg/mL (≈ 7.49 µM).

In turn, `Nc1cccn2c(NC3CCCCC3)c(-c3c4ccccc4cc4ccccc34)nc12` yielded a minimum inhibitory concentration (MIC) against Staphylococcus aureus [4] of 15.6 µg/mL (≈ 38.4 µM).

Regarding `c1ccc(Cc2nc3cnccn3c2NC2CCCCC2)cc1`, the result (in experiment [1]; with Staphylococcus aureus [2]; in experiment [3]) was inactive.

In turn, `CC(C)(C)Nc1c(-c2c3ccccc3cc3ccccc23)nc2ccc(Br)cn12` came in with a minimal inhibitory concentration (MIC) with Staphylococcus aureus [4] of 15.6 µg/mL (≈ 35.2 µM).

Consider `CC(C)(C)CC(C)(C)Nc1c(-c2cc3cccc4ccc5cccc2c5c43)nc2ccccn12`, for which the minimal inhibitory concentration (MIC) against Staphylococcus aureus [4] came to 15.6 µg/mL (≈ 35.1 µM).

Take `CC(C)(C)Nc1c(-c2ccccc2)nc2cnccn12`: the outcome (in experiment [1]; in the experiment with Staphylococcus aureus [2]; in experiment [3]) was inactive.

Turning to `CC(C)(C)CC(C)(C)Nc1c(-c2cc3ccccc3c3ccccc23)nc2ccccn12`, in the experiment with Staphylococcus aureus [4], the MIC came to 7.81 µg/mL (≈ 18.5 µM).

In the case of `c1ccc(-c2nc3cnccn3c2NC2CCCCC2)cc1`, the outcome (in experiment [1]; in the experiment on Staphylococcus aureus [2]; in experiment [3]) was inactive.

With `c1ccc(CNc2c(-c3c4ccccc4cc4ccccc34)nc3cnccn23)cc1`, the outcome (in experiment [1]; with Staphylococcus aureus [2]; in experiment [3]) was inactive.

For `COc1ccc(Nc2c(-c3c4ccccc4cc4ccccc34)nc3ccccn23)cc1`, in the experiment with Staphylococcus aureus [2], the outcome was inactive.

`CCCCCNc1c(-c2c3ccccc3cc3ccccc23)nc2ccccn12`: the MIC is 7.81 µg/mL (≈ 20.6 µM) against Staphylococcus aureus [5] and 3.91 µg/mL (≈ 10.3 µM) in the experiment on Staphylococcus aureus [4].

`c1ccc(CNc2c(-c3ccccc3)nc3cnccn23)cc1`: the outcome (in experiment [1]; with Staphylococcus aureus [2]; in experiment [3]) was inactive.

As for `c1ccc2c(-c3nc4ccccn4c3NC34CC5CC(CC(C5)C3)C4)c3ccccc3cc2c1`, in the experiment with Staphylococcus aureus [4], the minimal inhibitory concentration (MIC) was 15.6 µg/mL (≈ 35.2 µM).

For `CC(C)(C)Nc1c(Cc2ccccc2)nc2cnccn12`, the outcome (in experiment [1]; in the experiment with Staphylococcus aureus [2]; in experiment [3]) was inactive.

With `c1ccc(CNc2c(-c3cccc4ccccc34)nc3ccccn23)cc1`, the result in experiment [1] and in experiment [3] was inactive. In the experiment with Staphylococcus aureus [4], this compound yielded an MIC of 15.6 µg/mL (≈ 44.7 µM).

In the case of `CC(C)(C)CC(C)(C)Nc1c(-c2ccc(-c3ccccc3)cc2)nc2ccccn12`, the result with Staphylococcus aureus [2] was inactive.

In the case of `Cc1cccc(Cl)c1Nc1c(-c2c3ccccc3cc3ccccc23)nc2ccccn12`, in the experiment on Staphylococcus aureus [2], the outcome was inactive.

Turning to `Clc1nccn2c(NC3CCCCC3)c(-c3c4ccccc4cc4ccccc34)nc12`, in the experiment with Staphylococcus aureus [2], the result was inactive.

`CCCCCCCCN(CCCCCCCC)c1c(-c2c3ccccc3cc3ccccc23)nc2ccccn12` had an MIC against Staphylococcus aureus [4] of 31.2 µg/mL (≈ 58.5 µM).

For `c1ccc(-c2nc3ccccn3c2NC2CCCCC2)cc1`, the outcome (in experiment [1]; in the experiment on Staphylococcus aureus [2]; in experiment [3]) was inactive.

In the case of `O=C(Nc1c(-c2c3ccccc3cc3ccccc23)nc2ccccn12)C(F)(F)F`, in the experiment with Staphylococcus aureus [4], the MIC stood at 62.5 µg/mL (≈ 154 µM).

Turning to `c1ccc2c(-c3nc4cnccn4c3NC3CCCCC3)c3ccccc3cc2c1`, the result in experiment [1] and in experiment [3] was inactive. This compound registered a minimum inhibitory concentration (MIC) in the experiment with Staphylococcus aureus [4] of 7.81 µg/mL (≈ 19.9 µM).

In the experiment with Staphylococcus aureus [4], `C[Si](C)(C)CNc1c(-c2c3ccccc3cc3ccccc23)nc2ccccn12` displayed a minimal inhibitory concentration (MIC) of 15.6 µg/mL (≈ 39.5 µM).

On to `CC(C)(C)Nc1c(-c2c3ccccc3c(NCCCCCCCCN)c3ccccc23)nc2ccccn12`, for which the MIC with Staphylococcus aureus [5] is 15.6 µg/mL (≈ 30.8 µM); against Staphylococcus aureus [4] it was 7.81 µg/mL (≈ 15.4 µM).

The compound `CC(C)(C)CC(C)(C)Nc1c(-c2c3ccccc3c(Cl)c3ccccc23)nc2ccccn12` came in with a minimal inhibitory concentration (MIC) in the experiment with Staphylococcus aureus [4] of 7.81 µg/mL (≈ 17.1 µM).

On to `CC(C)(C)Nc1c(-c2c3ccccc3c(Cl)c3ccccc23)nc2ccccn12`, for which, in the experiment on Staphylococcus aureus [4], the minimal inhibitory concentration (MIC) turned out to be 7.81 µg/mL (≈ 19.5 µM).

Regarding `CCCCCCCCNc1c(-c2c3ccccc3cc3ccccc23)nc2ccccn12`, the MIC in the experiment on Staphylococcus aureus [4] stood at 7.81 µg/mL (≈ 18.5 µM).

Consider `CC(C)(C)Nc1c(-c2cccc3ccccc23)nc2ccccn12`, for which the MIC in the experiment with Streptococcus pyogenes is < 10 µg/mL; in the experiment with Staphylococcus aureus [5], 31.2 µg/mL (≈ 99.1 µM); in the experiment on Staphylococcus aureus [4] it was 62.5 µg/mL (≈ 198 µM). The result in experiment [1] and in experiment [3] was inactive.

As for `c1ccc(CNc2c(Cc3ccccc3)nc3cnccn23)cc1`, the outcome (in experiment [1]; in the experiment with Staphylococcus aureus [2]; in experiment [3]) was inactive.

Consider `CCCC(C)Nc1c(-c2c3ccccc3cc3ccccc23)nc2ccccn12` (stereo unspecified), for which the MIC with Staphylococcus aureus [5] turned out to be 3.91 µg/mL (≈ 10.3 µM); in the experiment with Staphylococcus aureus [4], 7.81 µg/mL (≈ 20.6 µM).

Consider `CC(C)Nc1c(-c2c3ccccc3cc3ccccc23)nc2ccccn12`, for which the MIC in the experiment with Staphylococcus aureus [5] and in the experiment with Staphylococcus aureus [4] was 15.6 µg/mL (≈ 44.4 µM) throughout.

Take `c1ccc2c(-c3nc4ccccn4c3NC3CCCCC3)cccc2c1`: the outcome in experiment [1] and in experiment [3] was inactive. In addition, the minimal inhibitory concentration (MIC) amounted to 15.6 µg/mL (≈ 45.7 µM) against Staphylococcus aureus [5] and 7.81 µg/mL (≈ 22.9 µM) in the experiment with Staphylococcus aureus [4].

Take `CC(C)(C)Nc1c(-c2c3ccccc3cc3ccccc23)nc2cnccn12`: the outcome (in experiment [1]; in the experiment with Staphylococcus aureus [2]; in experiment [3]) was inactive.

Turning to `Nc1c(-c2c3ccccc3cc3ccccc23)nc2ccccn12`, in the experiment with Staphylococcus aureus [2], the outcome was inactive.

Take `c1ccc(CNc2c(-c3ccccc3)nc3ccccn23)cc1`: the outcome (in experiment [1]; with Staphylococcus aureus [2]; in experiment [3]) was inactive.

In the case of `CC(C)(C)Nc1c(Cc2ccccc2)nc2ccccn12`, the result (in experiment [1]; with Staphylococcus aureus [2]; in experiment [3]) was inactive.
